Bioassay records: PubChem, Sanford-Burnham Center for Chemical Genomics
Hits are enriched below; roughly 1.5% of the tested compounds scored in any of these assays.
APJ agonist: agonists of human APJ apelin receptor | P35414 | CHO-K1 APJ PathHunter beta-arrestin, luminescence; 0% DMSO wells, 100% apelin | activation, % at 20 µM | 0.11% of 330,000 active;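 active = activation more than six SD over the plate average, tested at 20 µM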;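 also: 0% = DMSO alone and 100% = apelin-13 at 10 nM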
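assay system = CHO-K1 APJ beta-arrestin complementation cell line | input = cell density 1000 per well | dosing = compound 20 µM once, DMSO 1% | timing = compound 90 min 25 °C, reagent 1 h | measured by = luminescence from split beta-galactosidase complementation, Galacton Star/Emerald II substrate | read-out basis = APJ agonist activity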
CXCR6 inh: inhibitors of human CXCR6 receptor; 0.36% of 360,000 active; inhibition, % at 20 µM; O00574; AID 602244; CHO-K1 PathHunter CXCR6 beta-arrestin, luminescence; in the data active = inhibition above about 34%, passing the limit was not always enough;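 also: antagonist mode with CXCL16 agonist at 10 nM final; 0% = 10 nM CXCL16 with DMSO and 100% = unstimulated wells without agonist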
hiPSC survival: enhancers of human iPSC single-cell survival; hiPSC single-cell survival, ATPlite luminescence; 100% = ROCK inhibitor wells, 0% = DMSO; 0.044% of 360,000 active; AID 602274; survival enhancement, % at 20 µM; in the data active = survival enhancement above about 18%;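 also: cells exposed to compounds for 16 hours before the ATP read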
APJ antag: APJ receptor antagonism; inhibition, % at 20 µM; CHO-K1 APJ beta-arrestin complementation, luminescence; 0.32% of 330,000 active;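 active = inhibition above about 40% at 20 µM, limit read from the data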;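 also: cells challenged with 10 nM apelin-13 agonist together with compound; plate controls were apelin-13 plus DMSO wells for no effect and DMSO wells lacking apelin-13 for full effect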
CCR6 antag: antagonists of human CCR6 receptor. AID 493098. inhibition, % at 20 µM. 0.49% of 340,000 active. CHO-K1 CCR6 PathHunter beta-arrestin, luminescence, CCL20-stimulated;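 active = compounds whose inhibition of the agonist-driven luminescence signal at 20 µM reaches about 50%, limit read from the data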;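 also: cells stimulated with CCL20 at 14 nM final; plate controls were DMSO with CCL20 for no effect and DMSO without agonist for full effect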
EBI2 block: antagonists of human EBI2 receptor. P32249. EBI2 beta-arrestin recruitment, luminescence, 7a,25-OHC stimulated. inhibition, % at 5 µM. 0.81% of 360,000 active. AID 651636; in the data active = inhibition above about 38%;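 also: enzyme fragment complementation signal reports receptor beta-arrestin coupling in cells; 0% = agonist plus DMSO wells and 100% = wells without agonist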
Target sequence (P32249 whole entry, looked up, the tested form may be a part): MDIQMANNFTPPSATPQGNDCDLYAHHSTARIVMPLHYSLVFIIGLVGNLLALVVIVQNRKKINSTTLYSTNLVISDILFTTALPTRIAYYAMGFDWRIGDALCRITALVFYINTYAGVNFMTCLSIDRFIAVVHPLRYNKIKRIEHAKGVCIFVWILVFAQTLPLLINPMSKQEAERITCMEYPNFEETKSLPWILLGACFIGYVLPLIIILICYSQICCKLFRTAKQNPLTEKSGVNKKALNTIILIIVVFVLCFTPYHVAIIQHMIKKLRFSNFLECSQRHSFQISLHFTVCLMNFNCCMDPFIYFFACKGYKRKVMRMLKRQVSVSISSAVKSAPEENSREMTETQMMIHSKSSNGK
* hit, by the source's call; . = no result given.

SMILES	APJ agonist	CXCR6 inh	hiPSC survival	APJ antag	CCR6 antag	EBI2 block
Cc1ccccc1NC(=O)CSc1nnc(CNC(=O)c2ccco2)n1C	3	0	-1	9	8	-11
CCCNC(=S)N1CCN(C(c2ccccc2)c2ccccc2)CC1	11	15	0	4	6	10
CN(C)S(=O)(=O)c1cccc(NC(=O)CN2C(=O)NC(Cc3ccccc3)C2=O)c1 (stereo not drawn)	0	-5	0	-5	2	2
c1ccc(-c2nc(N3CCN(c4ccccc4)CC3)nc(-n3ccnc3)n2)cc1	-2	17	0	20	28	38
COc1cc(NS(=O)(=O)c2ccc(NC(C)=O)cc2)nc(OC)n1	1	-4	-1	9	-11	-4
NS(=O)(=O)c1ccc(NC(=O)COC(=O)c2ccc([N+](=O)[O-])s2)cc1	17*	-16	2	-59	-2	-9
COC(CNC(=O)c1cc(C(=O)c2c(-c3c(Cl)cccc3Cl)noc2C)c[nH]1)OC	3	71*	0	-6	23	5
O=C(CCN1C(=O)[C@@H]2Cc3ccccc3CN2C1=O)Nc1cccc(F)c1	-4	-5	0	30	13	-4
O=C(N/N=C/c1cc(Br)ccc1O)c1ccncc1	7	-13	0	-14	-11	31
Cc1ccc(OS(=O)(=O)c2ccc(N3C(=O)CCC3=O)cc2)cc1	-2	-5	0	-2	11	1
O=C(Nc1cccc(C(F)(F)F)c1)Oc1ccc(Cl)c2cccnc12	.	60*	0	.	77*	5
CN1/C(=C/C(=O)COC(=O)C2COc3ccccc3O2)C(C)(C)c2ccccc21 (stereo not drawn)	.	-2	0	.	-19	-7
OC(c1ccccc1)(c1nc(/C=C/c2ccc(C(F)(F)F)cc2)cs1)C(F)(F)F (stereo not drawn)	.	-22	-2	.	.	23
COc1ccc2cc([C@H](C)C(=O)N(C)Cc3ccccc3N3CCCC3)ccc2c1	-2	20	0	-4	22	23
CS(=O)(=O)c1ccc(C(=O)Nc2nc(-c3ccco3)c(-c3ccco3)s2)cc1	-1	11	0	-63	26	-7
C[C@H]1CN([C@@H](C)CO)C(=O)c2cccc(NS(=O)(=O)c3ccc(F)cc3)c2O[C@H]1CN(C)Cc1ccc(Cl)c(Cl)c1	-1	8	-1	8	6	11
Oc1ccc(CN2CCN(Cc3ccccc3)CC2)c2cccnc12	-6	27	0	14	17	68*
COc1ccc(NC(=S)NC(NC(=O)c2cccc(Cl)c2)C(Cl)(Cl)Cl)c([N+](=O)[O-])c1 (stereo not drawn)	-4	20	2	39	58*	9
S=C(NCc1ccccn1)NN=Cc1ccccn1	.	34	-3	.	61*	-18
CC(=NNc1nc2ccccc2s1)c1ncccn1	.	54*	4	.	40	57*
COc1cc(/C=N/n2c(-c3ccc4c(c3)NC(=O)CO4)csc2=Nc2cccc(C)c2)ccc1O	-4	13	0	7	19	52*
Cc1ccc(/C=C/C(=O)N2CCN(S(=O)(=O)c3cccs3)CC2)o1	-1	-5	1	-9	1	20
CN(C(=O)c1cccc(NC(=O)Cc2ccc(NC(=O)C3CCCN(C(=O)C4CC4)C3)cc2)c1)C1CCC1 (stereo not drawn)	.	-2	-1	.	5	-9
O=C(N=Nc1c(O)[nH]c2ccc([N+](=O)[O-])cc12)c1cc(-c2ccccc2Cl)nc2ccccc12	-2	36	-2	13	65*	-1
CCN(CC)c1ccc(/C=C2\CCC(/C=C(\C#N)C(=O)Nc3ccccc3F)=C2N2CCOCC2)cc1	.	29	-3	.	91*	19
CC(C)C(=O)N(c1cc2sc(=O)oc2c2ccccc12)S(=O)(=O)c1cccs1	8	4	-1	-22	25	49*
CC1(C)OC(c2ccccc2)=C/C(=C/C=C2C(=O)c3ccccc3C2=O)O1	-7	46*	0	36	59*	10
Cn1c(N=Nc2ccc(N3CCOCC3)cc2)[n+](C)c2ccccc21	.	54*	-1	.	63*	12
N=C1/C(=C\c2ccc(-c3ccc(C(=O)O)cc3)o2)C(=O)N=C2SC=C(c3ccccc3)N12	.	34	1	.	53*	14
